Assay results: ChEMBL document CHEMBL1781905, “Discovery and optimization of N-acyl and N-aroylpyrazolines as B-Raf kinase inhibitors” (Bioorg Med Chem Lett, 2010)

Legend:
[1] = target: T1, Serine/threonine-protein kinase B-raf (Homo sapiens, UniProt P15056, V600E); assay: Inhibition of human B-Raf V600E mutant after 3 hrs
Summary of the method: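 Radiometric assay using 20 nM B-Raf V600E. It measures phosphorylation of a biotinylated surrogate peptide by ³³P-ATP in 50 mM HEPES pH 7.5 with 10 mM DTT and 50 mM MnCl₂ at 30 °C for 3 h. The reaction is stopped with 100 mM EDTA, captured 2 h on a streptavidin FlashPlate and scintillation-counted.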

[2] = target: T1, Serine/threonine-protein kinase B-raf; assay: Inhibition of B-Raf V600E mutant-mediated ERK phosphorylation in human A375 cells after 3 hrs by immunoblotting method; type: cell-based, A-375; conditions: in the assay text read “whole cell ELISA” for “immunoblotting method”
Summary of the method: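 A375 (B-Raf V600E) cells are seeded overnight, then exposed to inhibitors for 3 h at 37 °C. Cells are fixed, permeabilized and blocked overnight. They are probed 1 h with anti-phospho-ERK antibody, then with HRP-linked reagent. The TMB substrate is read as optical density at 650 nm.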

Homo sapiens = species on record: Homo sapiens; assay: Selectivity ratio of IC50 for wild type human B-Raf to IC50 for human B-Raf V600E mutant
[3] = target: Fibroblast growth factor receptor 1 (Homo sapiens, UniProt P11362); assay: Inhibition of FGFR1
Fibroblast growth factor receptor 1, sequence (P11362 whole entry): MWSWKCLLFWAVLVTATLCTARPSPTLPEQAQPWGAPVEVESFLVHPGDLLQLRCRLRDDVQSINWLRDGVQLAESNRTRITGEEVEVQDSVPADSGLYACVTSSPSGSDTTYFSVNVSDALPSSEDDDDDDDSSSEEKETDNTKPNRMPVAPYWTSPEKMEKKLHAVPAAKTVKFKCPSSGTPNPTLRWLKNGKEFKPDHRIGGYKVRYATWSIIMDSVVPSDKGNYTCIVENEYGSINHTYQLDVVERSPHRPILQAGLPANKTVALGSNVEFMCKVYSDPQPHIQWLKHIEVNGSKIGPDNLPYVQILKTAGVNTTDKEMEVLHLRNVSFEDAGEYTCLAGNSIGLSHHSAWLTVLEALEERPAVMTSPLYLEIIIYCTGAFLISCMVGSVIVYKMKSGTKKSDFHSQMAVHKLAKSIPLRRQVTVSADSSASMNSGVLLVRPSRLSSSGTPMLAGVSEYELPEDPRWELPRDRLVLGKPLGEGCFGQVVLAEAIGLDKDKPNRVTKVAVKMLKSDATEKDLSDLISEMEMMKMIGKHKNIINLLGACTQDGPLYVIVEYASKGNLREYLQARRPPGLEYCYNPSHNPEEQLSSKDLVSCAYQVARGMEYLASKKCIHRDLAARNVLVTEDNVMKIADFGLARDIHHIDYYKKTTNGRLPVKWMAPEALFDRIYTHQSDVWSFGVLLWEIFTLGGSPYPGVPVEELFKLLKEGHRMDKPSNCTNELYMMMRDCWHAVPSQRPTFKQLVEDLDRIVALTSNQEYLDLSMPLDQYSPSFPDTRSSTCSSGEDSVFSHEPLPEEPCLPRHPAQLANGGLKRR

[4] = target: T2, Receptor-type tyrosine-protein kinase FLT3 (Homo sapiens, UniProt P36888); assay: Inhibition of FLT3
T2 sequence (P36888 whole entry): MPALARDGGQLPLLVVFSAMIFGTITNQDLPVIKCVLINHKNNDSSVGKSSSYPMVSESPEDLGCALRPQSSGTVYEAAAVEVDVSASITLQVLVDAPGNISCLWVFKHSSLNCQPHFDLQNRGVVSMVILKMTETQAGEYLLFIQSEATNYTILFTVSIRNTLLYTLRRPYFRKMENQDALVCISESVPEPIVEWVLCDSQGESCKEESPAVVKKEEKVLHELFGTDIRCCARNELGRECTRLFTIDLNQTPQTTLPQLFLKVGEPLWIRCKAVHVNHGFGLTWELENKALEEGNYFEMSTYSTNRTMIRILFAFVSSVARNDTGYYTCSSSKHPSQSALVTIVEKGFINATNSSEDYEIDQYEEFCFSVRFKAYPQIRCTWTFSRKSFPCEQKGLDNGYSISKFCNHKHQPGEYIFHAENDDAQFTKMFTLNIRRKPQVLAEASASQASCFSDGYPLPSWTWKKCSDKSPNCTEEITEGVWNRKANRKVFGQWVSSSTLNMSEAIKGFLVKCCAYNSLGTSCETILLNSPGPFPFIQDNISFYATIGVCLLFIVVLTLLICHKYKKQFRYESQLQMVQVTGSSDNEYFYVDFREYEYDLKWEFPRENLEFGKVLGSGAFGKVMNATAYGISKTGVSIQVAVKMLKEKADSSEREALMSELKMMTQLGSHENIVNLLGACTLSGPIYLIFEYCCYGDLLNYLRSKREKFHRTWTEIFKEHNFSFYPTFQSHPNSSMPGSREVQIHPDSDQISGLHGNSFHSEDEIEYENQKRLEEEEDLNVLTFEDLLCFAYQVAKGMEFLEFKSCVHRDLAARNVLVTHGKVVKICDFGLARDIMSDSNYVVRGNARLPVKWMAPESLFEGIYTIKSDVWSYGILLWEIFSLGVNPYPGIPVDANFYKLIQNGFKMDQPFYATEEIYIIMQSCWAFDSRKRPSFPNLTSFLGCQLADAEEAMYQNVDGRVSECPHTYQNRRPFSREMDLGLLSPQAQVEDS

[5] = target: Vascular endothelial growth factor receptor 2 (Homo sapiens, UniProt P35968); assay: Inhibition of KDR
Vascular endothelial growth factor receptor 2, sequence (P35968 whole entry): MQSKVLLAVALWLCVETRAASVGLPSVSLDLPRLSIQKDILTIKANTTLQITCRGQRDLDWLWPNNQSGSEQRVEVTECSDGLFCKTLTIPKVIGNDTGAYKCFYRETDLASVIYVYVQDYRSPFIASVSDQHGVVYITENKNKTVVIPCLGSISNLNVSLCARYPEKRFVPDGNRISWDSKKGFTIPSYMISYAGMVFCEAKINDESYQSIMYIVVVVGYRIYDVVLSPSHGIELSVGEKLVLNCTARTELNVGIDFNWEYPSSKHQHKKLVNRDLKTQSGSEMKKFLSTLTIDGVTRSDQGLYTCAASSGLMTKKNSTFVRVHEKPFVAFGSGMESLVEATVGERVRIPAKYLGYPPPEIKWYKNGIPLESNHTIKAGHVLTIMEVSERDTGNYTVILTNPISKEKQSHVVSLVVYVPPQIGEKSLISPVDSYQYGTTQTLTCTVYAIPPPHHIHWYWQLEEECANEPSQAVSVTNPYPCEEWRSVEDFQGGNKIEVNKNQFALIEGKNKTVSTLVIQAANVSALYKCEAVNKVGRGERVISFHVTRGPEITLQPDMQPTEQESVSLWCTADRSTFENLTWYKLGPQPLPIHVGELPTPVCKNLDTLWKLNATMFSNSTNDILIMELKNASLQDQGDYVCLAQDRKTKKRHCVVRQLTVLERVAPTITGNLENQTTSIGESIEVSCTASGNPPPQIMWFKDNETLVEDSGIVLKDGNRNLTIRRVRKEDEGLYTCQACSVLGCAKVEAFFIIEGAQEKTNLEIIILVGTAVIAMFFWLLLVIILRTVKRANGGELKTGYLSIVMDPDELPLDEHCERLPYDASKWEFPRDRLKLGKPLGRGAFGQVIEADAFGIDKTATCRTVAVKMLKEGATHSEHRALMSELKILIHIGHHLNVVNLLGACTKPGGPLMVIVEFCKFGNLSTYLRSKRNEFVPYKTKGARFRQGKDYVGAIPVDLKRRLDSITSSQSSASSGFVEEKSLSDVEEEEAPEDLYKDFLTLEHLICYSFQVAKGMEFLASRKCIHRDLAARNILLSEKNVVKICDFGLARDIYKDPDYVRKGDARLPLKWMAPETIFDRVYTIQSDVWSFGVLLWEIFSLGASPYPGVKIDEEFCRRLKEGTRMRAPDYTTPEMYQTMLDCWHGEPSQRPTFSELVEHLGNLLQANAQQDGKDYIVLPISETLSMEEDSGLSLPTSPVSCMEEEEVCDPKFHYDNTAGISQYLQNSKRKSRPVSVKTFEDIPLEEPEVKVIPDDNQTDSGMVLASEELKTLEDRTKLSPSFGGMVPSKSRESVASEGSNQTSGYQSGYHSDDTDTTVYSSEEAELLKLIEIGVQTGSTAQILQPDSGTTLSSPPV

[6] = target: RAC-beta serine/threonine-protein kinase (Homo sapiens, UniProt P31751); assay: Inhibition of AKT2
[7] = target: Mast/stem cell growth factor receptor Kit (Homo sapiens, UniProt P10721); assay: Inhibition of KIT2
Mast/stem cell growth factor receptor Kit, sequence (P10721 whole entry): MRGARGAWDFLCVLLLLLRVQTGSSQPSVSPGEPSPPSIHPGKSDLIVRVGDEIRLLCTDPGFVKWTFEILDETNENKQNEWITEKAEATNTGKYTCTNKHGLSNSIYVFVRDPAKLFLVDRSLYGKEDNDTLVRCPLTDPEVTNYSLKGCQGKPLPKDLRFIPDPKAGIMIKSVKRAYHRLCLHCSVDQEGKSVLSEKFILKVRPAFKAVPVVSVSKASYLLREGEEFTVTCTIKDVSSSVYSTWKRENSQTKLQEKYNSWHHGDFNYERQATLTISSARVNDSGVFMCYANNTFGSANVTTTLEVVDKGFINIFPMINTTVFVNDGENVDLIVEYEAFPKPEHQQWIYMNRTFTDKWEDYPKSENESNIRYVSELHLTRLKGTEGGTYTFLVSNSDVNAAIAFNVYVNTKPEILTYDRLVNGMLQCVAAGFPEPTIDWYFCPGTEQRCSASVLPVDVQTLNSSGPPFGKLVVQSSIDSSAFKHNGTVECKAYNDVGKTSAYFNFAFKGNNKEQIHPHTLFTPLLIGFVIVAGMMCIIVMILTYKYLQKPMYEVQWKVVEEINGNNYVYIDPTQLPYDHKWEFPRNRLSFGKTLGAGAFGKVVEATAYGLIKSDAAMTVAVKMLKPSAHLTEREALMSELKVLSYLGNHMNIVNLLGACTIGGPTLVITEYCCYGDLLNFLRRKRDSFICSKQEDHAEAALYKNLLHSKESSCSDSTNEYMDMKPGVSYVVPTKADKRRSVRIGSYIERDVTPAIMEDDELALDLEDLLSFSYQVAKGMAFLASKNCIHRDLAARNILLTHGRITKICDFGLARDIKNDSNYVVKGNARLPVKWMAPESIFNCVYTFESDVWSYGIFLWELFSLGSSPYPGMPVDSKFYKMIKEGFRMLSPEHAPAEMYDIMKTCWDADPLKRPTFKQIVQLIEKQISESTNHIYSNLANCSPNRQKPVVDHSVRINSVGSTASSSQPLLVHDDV

[8] = target: Macrophage colony-stimulating factor 1 receptor (Homo sapiens, UniProt P07333); assay: Inhibition of CSF1R
Macrophage colony-stimulating factor 1 receptor, sequence (P07333 whole entry): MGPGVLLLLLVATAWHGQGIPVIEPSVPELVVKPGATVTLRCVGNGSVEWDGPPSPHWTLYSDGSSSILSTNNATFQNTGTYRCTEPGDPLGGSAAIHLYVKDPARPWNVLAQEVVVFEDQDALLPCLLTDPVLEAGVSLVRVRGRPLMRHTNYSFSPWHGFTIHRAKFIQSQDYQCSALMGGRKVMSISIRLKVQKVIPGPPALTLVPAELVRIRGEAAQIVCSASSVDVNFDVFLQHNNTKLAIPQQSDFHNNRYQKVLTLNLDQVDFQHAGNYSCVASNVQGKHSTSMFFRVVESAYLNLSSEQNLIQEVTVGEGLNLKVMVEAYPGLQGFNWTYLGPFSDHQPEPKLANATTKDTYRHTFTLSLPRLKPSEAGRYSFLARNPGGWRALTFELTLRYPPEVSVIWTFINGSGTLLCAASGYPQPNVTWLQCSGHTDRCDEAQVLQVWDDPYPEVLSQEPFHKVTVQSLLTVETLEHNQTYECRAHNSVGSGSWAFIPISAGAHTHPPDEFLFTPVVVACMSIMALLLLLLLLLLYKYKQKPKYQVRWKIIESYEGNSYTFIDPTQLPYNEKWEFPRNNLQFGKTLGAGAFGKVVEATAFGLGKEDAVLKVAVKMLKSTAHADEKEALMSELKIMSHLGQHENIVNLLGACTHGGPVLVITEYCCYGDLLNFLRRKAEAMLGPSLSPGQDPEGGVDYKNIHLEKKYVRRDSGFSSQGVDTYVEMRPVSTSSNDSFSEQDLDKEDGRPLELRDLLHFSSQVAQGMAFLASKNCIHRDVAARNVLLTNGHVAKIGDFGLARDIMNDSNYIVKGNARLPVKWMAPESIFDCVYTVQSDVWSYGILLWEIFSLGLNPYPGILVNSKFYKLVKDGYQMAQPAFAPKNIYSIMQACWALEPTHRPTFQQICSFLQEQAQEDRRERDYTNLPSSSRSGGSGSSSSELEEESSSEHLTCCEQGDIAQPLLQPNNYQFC

[9] = Inhibition of PKA
[10] = target: T3, Serine/threonine-protein kinase Chk1 (Homo sapiens, UniProt O14757); assay: Inhibition of Chk1
T3 sequence (O14757 whole entry): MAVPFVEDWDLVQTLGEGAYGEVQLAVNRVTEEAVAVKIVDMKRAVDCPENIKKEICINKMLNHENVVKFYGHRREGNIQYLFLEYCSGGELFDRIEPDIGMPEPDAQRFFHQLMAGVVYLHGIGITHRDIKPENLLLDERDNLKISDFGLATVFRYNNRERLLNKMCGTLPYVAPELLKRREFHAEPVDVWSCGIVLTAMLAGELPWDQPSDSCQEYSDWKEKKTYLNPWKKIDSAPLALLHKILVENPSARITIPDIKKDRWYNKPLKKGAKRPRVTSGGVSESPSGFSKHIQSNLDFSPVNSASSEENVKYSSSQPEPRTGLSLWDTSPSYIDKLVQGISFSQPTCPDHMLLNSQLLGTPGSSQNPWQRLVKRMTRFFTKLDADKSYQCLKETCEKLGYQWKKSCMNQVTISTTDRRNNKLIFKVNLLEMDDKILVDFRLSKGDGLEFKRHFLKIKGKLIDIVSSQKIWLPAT

[11] = Inhibition of CAMK2
[12] = target: Tyrosine-protein kinase Lck (Homo sapiens) (UniProt P06239); assay: Inhibition of LCK
[13] = target: Cyclin-dependent kinase 2 (Homo sapiens, UniProt P24941); assay: Inhibition of CDK2
[14] = target: Cyclin-dependent kinase 1 (Homo sapiens, UniProt P06493); assay: Inhibition of CDK1
[15] = target: Serine/threonine-protein kinase Chk2 (Homo sapiens, UniProt O96017); assay: Inhibition of Chk2
[16] = Inhibition of CK2

T1 sequence (P15056 2-766 V600E limits assumed): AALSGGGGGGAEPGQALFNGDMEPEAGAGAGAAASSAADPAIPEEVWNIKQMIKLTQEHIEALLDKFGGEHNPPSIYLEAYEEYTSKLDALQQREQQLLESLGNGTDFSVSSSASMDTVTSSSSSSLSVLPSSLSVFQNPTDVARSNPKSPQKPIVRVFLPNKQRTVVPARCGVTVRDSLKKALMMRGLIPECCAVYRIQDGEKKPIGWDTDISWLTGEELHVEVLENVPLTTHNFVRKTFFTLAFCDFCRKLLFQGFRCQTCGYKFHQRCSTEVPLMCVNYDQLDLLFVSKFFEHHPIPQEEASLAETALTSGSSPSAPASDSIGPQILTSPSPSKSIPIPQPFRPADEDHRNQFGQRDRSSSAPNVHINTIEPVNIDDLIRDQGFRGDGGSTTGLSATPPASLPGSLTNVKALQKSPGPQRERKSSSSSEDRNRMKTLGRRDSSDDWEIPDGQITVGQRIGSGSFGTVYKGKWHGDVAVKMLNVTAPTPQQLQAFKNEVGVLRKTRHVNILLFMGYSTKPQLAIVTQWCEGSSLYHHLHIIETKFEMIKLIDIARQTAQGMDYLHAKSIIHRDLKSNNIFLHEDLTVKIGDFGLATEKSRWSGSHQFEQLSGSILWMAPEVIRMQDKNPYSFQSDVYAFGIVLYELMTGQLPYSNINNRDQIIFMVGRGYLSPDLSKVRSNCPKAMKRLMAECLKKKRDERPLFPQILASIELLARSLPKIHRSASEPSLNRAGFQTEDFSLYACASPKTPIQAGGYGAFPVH

Structure (SMILES) | IC50 [1] | IC50 [2] | also measured
O=C(c1ccc(F)c(C(F)(F)F)c1)N1N=C(c2cccnc2)CC1c1ccccc1O (stereo not drawn) | 200 nM | 3800 nM | 
COc1cccc(-c2cc(C(=O)N3N=C(c4cccnc4)CC3c3ccccc3O)no2)c1 (stereo not drawn) | 6.7 nM | 930 nM | 
Cc1nc(-c2cccnc2)sc1C(=O)N1N=C(c2cccnc2)CC1c1ccccc1O (stereo not drawn) | 8.1 nM | 940 nM | 
O=C(c1ccccc1-c1ccc(F)cc1)N1N=C(c2cccnc2)CC1c1ccccc1O (stereo not drawn) | > 10000 nM |  | 
O=C(c1cccs1)N1N=C(c2cccnc2)CC1c1ccccc1O (stereo not drawn) | 24.2 nM | 1500 nM | Ratio IC50 (Homo sapiens): < 2; IC50 [3]: > 10000 nM; IC50 [4]: > 10000 nM; IC50 [5]: > 10000 nM; IC50 [6]: > 10000 nM; IC50 [7]: > 10000 nM; IC50 [8]: > 10000 nM
O=C(c1cccc2c(F)cccc12)N1N=C(c2cccnc2)CC1c1ccccc1O (stereo not drawn) | > 10000 nM |  | 
O=C(c1cccc(-n2cnnn2)c1)N1N=C(c2cccnc2)CC1c1ccccc1O (stereo not drawn) | 28 nM | > 10000 nM | 
O=C(c1ccc(-c2cccnc2)s1)N1N=C(c2cccnc2)CC1c1ccccc1O (single isomer, unassigned; early eluting) | 1200 nM | 14000 nM | 
N#Cc1ccccc1S(=O)(=O)N1N=C(c2cccnc2)CC1c1ccccc1O (stereo not drawn) | 450 nM |  | 
O=C(c1cc(-c2ccc3c(c2)OCCO3)n[nH]1)N1N=C(c2cccnc2)CC1c1ccccc1O (stereo not drawn) | 10.7 nM | 240 nM | 
O=C(c1ccc(-c2ccccc2)o1)N1N=C(c2cccnc2)CC1c1ccccc1O (stereo not drawn) | 16 nM | 1700 nM | 
O=C(c1cccc(C(F)(F)F)c1F)N1N=C(c2cccnc2)CC1c1ccccc1O (stereo not drawn) | > 10000 nM |  | 
O=C(c1ccc(-c2cccnc2)s1)N1N=C(c2cccnc2)CC1c1ccccc1O (stereo not drawn) |  |  | Ratio IC50 (Homo sapiens): < 2
Cc1ccc(-c2ccc(C(=O)N3N=C(c4cccnc4)CC3c3ccccc3O)o2)cc1 (stereo not drawn) | 58 nM | 2400 nM | 
O=C(c1ccc(C(F)(F)F)c(F)c1)N1N=C(c2cccnc2)CC1c1ccccc1O (stereo not drawn) | 660 nM |  | 
O=S(=O)(c1ccc(-c2cccnc2)s1)N1N=C(c2cccnc2)CC1c1ccccc1O (stereo not drawn) | 2000 nM | > 10000 nM | 
O=C(c1ccco1)N1N=C(c2cccnc2)CC1c1ccccc1O (stereo not drawn) |  |  | IC50 [9]: > 10000 nM; IC50 [10]: > 10000 nM; IC50 [11]: > 10000 nM; IC50 [3]: > 10000 nM; IC50 [12]: > 10000 nM; IC50 [4]: > 10000 nM; IC50 [13]: > 10000 nM; IC50 [5]: > 10000 nM; IC50 [14]: > 10000 nM; IC50 [7]: > 10000 nM; IC50 [8]: > 10000 nM; IC50 [15]: > 10000 nM; IC50 [16]: > 10000 nM
O=C(c1cccc(-n2cccn2)c1)N1N=C(c2cccnc2)CC1c1ccccc1O (stereo not drawn) | 42 nM | 8700 nM | IC50 [3]: > 10000 nM; IC50 [4]: > 10000 nM; IC50 [5]: > 10000 nM; IC50 [6]: > 10000 nM; IC50 [7]: > 10000 nM; IC50 [8]: > 10000 nM
O=C(c1cc(-c2ccc3c(c2)OCO3)on1)N1N=C(c2cccnc2)CC1c1ccccc1O (stereo not drawn) | 8.6 nM | 600 nM | 
O=C(c1ccc(-c2ccccc2)[nH]1)N1N=C(c2cccnc2)CC1c1ccccc1O (stereo not drawn) | 41.5 nM | 1100 nM | 
O=C(c1cc(-c2ccccc2O)on1)N1N=C(c2cccnc2)CC1c1ccccc1O (stereo not drawn) | 14.3 nM | 130 nM | 
O=C(c1ccccc1Oc1ccccc1)N1N=C(c2cccnc2)CC1c1ccccc1O (stereo not drawn) | > 10000 nM |  | 
O=C(c1cc(F)cc(C(F)(F)F)c1)N1N=C(c2cccnc2)CC1c1ccccc1O (stereo not drawn) | 110 nM | 9500 nM | 
